Data from ChEMBL document CHEMBL3259714, “Pyrazolo[4,3-e][1,2,4]triazine sulfonamides as carbonic anhydrase inhibitors with antitumor activity” (Bioorg Med Chem, 2014).

Columns and labels:
Carbonic anhydrase 2 = Carbonic anhydrase 2 (Homo sapiens, UniProt P00918); test: Inhibition of human carbonic anhydrase 2-mediated CO2 hydration preincubated for 15 mins by stopped-flow assay
Carbonic anhydrase 12 = Carbonic anhydrase 12 (Homo sapiens, UniProt O43570); test: Inhibition of human carbonic anhydrase 12-mediated CO2 hydration preincubated for 15 mins by stopped-flow assay
Carbonic anhydrase 9 = Carbonic anhydrase 9 (Homo sapiens, UniProt Q16790); test: Inhibition of human carbonic anhydrase 9-mediated CO2 hydration preincubated for 15 mins by stopped-flow assay
Carbonic anhydrase 1 = Carbonic anhydrase 1 (Homo sapiens, UniProt P00915); test: Inhibition of human carbonic anhydrase 1-mediated CO2 hydration preincubated for 15 mins by stopped-flow assay
MDA-MB-231 [1] = test: Inhibition of collagen synthesis in human MDA-MB-231 cells assessed as 5-[3H]-proline incorporation into proteins susceptible to action of bacterial collagenase after 24 hrs; format: functional, cell-based
Outline: (§1)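 Cells labelled 24 h in growth medium with 5-[³H]proline (5 μCi/mL, 28 Ci/mmol) at a range of compound concentrations. Collagen share of incorporated label found by digesting proteins with purified Clostridium histolyticum collagenase (Peterkofsky method). Cell and medium fractions combined. IC50 is the mean ± S.D. of three independent experiments run in duplicate.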

MDA-MB-231 [2] = test: Cytostatic activity against human MDA-MB-231 cells assessed as inhibition of DNA synthesis after 24 hrs by [3H]thymidine incorporation assay; format: functional, cell-based
Outline: (§2)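 Cells kept in DMEM with 10% FBS and penicillin/streptomycin at 37 °C. Seeded in 6-well plates and grown to about 80% confluency, in DMEM without phenol red with 10% CPSR1. Exposed to a range of concentrations plus 0.5 μCi [³H]-thymidine for 24 h at 37 °C. Cells trypsinized and washed with cold PBS until wash dpm matched the reagent control. Uptake counted by liquid scintillation as dpm/well. IC50 is mean ± S.D. of four independent experiments.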

MCF7 [3] = test: Inhibition of collagen synthesis in human MCF7 cells assessed as 5-[3H]-proline incorporation into proteins susceptible to action of bacterial collagenase after 24 hrs; format: functional, cell-based; outline: as §1
MCF7 [4] = test: Cytostatic activity against human MCF7 cells assessed as inhibition of DNA synthesis after 24 hrs by [3H]thymidine incorporation assay; format: functional, cell-based; outline: as §2
MDA-MB-231 [5] = test: Cytotoxicity against human MDA-MB-231 cells assessed as growth inhibition after 24 hrs by MTT assay; format: functional, cell-based; conditions: for IC50: MDA-MB-231, 24 h
Outline: (§3)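 Confluent cells in 6-well plates treated 24 h with a range of concentrations, then washed with PBS. MTT (0.5 mg/ml in PBS) added for 4 h at 37 °C, 5% CO₂. Dye dissolved in 0.1 mol/l HCl in isopropanol and read at 570 nm. Viability given as % of untreated control, run in triplicate. IC50 taken from dose-response curves as 50% viable cells versus control.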

MCF7 [6] = test: Cytotoxicity against human MCF7 cells assessed as growth inhibition after 24 hrs by MTT assay; format: functional, cell-based; conditions: for IC50: MCF7, 24 h; outline: as §3

Chain of Carbonic anhydrase 12 (O43570 whole entry): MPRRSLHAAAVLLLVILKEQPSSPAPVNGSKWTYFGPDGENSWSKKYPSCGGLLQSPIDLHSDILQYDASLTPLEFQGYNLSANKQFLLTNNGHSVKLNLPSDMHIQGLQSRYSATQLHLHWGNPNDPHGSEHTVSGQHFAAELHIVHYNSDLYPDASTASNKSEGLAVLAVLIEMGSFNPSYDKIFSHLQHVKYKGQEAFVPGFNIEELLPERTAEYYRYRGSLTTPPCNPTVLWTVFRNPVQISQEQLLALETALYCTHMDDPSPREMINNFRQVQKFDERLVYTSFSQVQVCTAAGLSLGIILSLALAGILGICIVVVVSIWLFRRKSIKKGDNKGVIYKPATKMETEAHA
Chain of Carbonic anhydrase 1 (P00915 whole entry): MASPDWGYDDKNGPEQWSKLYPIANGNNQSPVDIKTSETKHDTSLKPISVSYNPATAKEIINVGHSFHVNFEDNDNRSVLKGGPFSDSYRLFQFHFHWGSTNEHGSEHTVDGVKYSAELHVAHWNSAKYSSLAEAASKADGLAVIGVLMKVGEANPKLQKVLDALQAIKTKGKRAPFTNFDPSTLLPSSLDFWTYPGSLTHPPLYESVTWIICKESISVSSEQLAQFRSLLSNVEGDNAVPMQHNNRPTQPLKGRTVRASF

| Structure (SMILES) | Ki (Carbonic anhydrase 2) | Ki (Carbonic anhydrase 12) | Ki (Carbonic anhydrase 9) | Ki (Carbonic anhydrase 1) | IC50 (MDA-MB-231 [1]) | inhibition (MDA-MB-231 [2]) | IC50 (MCF7 [3]) | inhibition (MCF7 [4]) | growth inhibition (GI) (MDA-MB-231 [5]) | IC50 (MDA-MB-231 [5]) | IC50 (MDA-MB-231 [2]) | growth inhibition (GI) (MCF7 [6]) | IC50 (MCF7 [6]) | IC50 (MCF7 [4]) |
| --- | --- | --- | --- | --- | --- | --- | --- | --- | --- | --- | --- | --- | --- | --- |
| Cc1nn(C)c2nnc(S(C)(=O)=O)nc12 | 0.774 µM | 0.0066 µM | 0.089 µM | > 50 µM | – | – | – | – | – | – | – | – | – | – |
| Cc1nn(C)c2nnc(Nc3ccc(S(=O)(=O)N4CCNCC4)cc3)nc12 | 0.703 µM | 0.0057 µM | > 50 µM | > 50 µM | 180 µM | Dose-dependent effect | 175 µM | Dose-dependent effect | – | – | – | – | – | – |
| CCOc1ccc(S(=O)(=O)N2CCCC2)cc1-c1nnc2c(n1)c(C)nn2C | – | – | – | – | – | Dose-dependent effect | – | Dose-dependent effect | Dose-dependent effect | 120 µM | 159 µM | Dose-dependent effect | 112 µM | 130 µM |
| CCOc1ccc(S(=O)(=O)N2CCNCC2)cc1-c1nnc2c(n1)c(C)nn2C | – | – | – | – | – | Dose-dependent effect | – | Dose-dependent effect | Dose-dependent effect | 182 µM | 164 µM | Dose-dependent effect | 172 µM | 150 µM |
| CCOc1ccc(S(=O)(=O)NCCN)cc1-c1nnc2c(n1)c(C)nn2C | – | – | – | – | – | Dose-dependent effect | – | Dose-dependent effect | Dose-dependent effect | > 200 µM | 200 µM | Dose-dependent effect | 190 µM | > 200 µM |
| CCOc1ccc(S(=O)(=O)N2CCCNCC2)cc1-c1nnc2c(n1)c(C)nn2C | – | – | – | – | – | Dose-dependent effect | – | Dose-dependent effect | Dose-dependent effect | 130 µM | 115 µM | Dose-dependent effect | 123 µM | 129 µM |
| CCOc1ccc(S(=O)(=O)NCCO)cc1-c1nnc2c(n1)c(C)nn2C | – | – | – | – | – | Dose-dependent effect | – | Dose-dependent effect | Dose-dependent effect | > 200 µM | > 200 µM | Dose-dependent effect | > 200 µM | > 200 µM |
| Cc1nn(C)c2nnc(Nc3ccc(S(=O)(=O)NCCN)cc3)nc12 | 0.0621 µM | 0.0071 µM | 0.0237 µM | > 50 µM | 95 µM | Dose-dependent effect | 112 µM | Dose-dependent effect | – | – | – | – | – | – |
| CCOc1ccc(S(=O)(=O)N2CCN(C)CC2)cc1-c1nnc2c(n1)c(C)nn2C | – | – | – | – | – | Dose-dependent effect | – | Dose-dependent effect | Dose-dependent effect | 115 µM | 152 µM | Dose-dependent effect | 110 µM | 140 µM |
| Cc1nn(C)c2nnc(Nc3ccc(S(N)(=O)=O)cc3)nc12 | 0.008 µM | 0.0079 µM | 0.0438 µM | 0.27 µM | – | – | – | – | – | – | – | – | – | – |
| Cc1nn(C)c2nnc(Nc3ccc(S(=O)(=O)N4CCCCC4)cc3)nc12 | 0.492 µM | 0.0062 µM | > 50 µM | > 50 µM | 145 µM | Dose-dependent effect | 163 µM | Dose-dependent effect | – | – | – | – | – | – |
| CCOc1ccc(S(=O)(=O)NCCN2CCOCC2)cc1-c1nnc2c(n1)c(C)nn2C | – | – | – | – | – | Dose-dependent effect | – | Dose-dependent effect | Dose-dependent effect | 136 µM | 156 µM | Dose-dependent effect | 132 µM | 145 µM |
| Cc1nn(C)c2nnc(Nc3ccc(S(=O)(=O)N4CCCNCC4)cc3)nc12 | 0.918 µM | 0.0059 µM | > 50 µM | > 50 µM | 135 µM | Dose-dependent effect | 133 µM | Dose-dependent effect | – | – | – | – | – | – |
| Cc1nn(C)c2nnc(Nc3ccc(S(=O)(=O)N4CCOCC4)cc3)nc12 | – | – | – | – | > 200 µM | Dose-dependent effect | > 200 µM | Dose-dependent effect | – | – | – | – | – | – |
| Cc1nn(C)c2nnc(Nc3ccccc3)nc12 | 0.826 µM | 0.009 µM | 0.082 µM | > 50 µM | – | – | – | – | – | – | – | – | – | – |
| Cc1nn(C)c2nnc(Nc3ccc(S(=O)(=O)NCCO)cc3)nc12 | 0.772 µM | 0.0075 µM | 0.0265 µM | > 50 µM | > 200 µM | Dose-dependent effect | > 200 µM | Dose-dependent effect | – | – | – | – | – | – |
| O=C(O)CCCc1ccc(N(CCCl)CCCl)cc1 [CHLORAMBUCIL] | – | – | – | – | 72 µM | Dose-dependent effect | 52 µM | Dose-dependent effect | Dose-dependent effect | – | – | Dose-dependent effect | – | – |
| CCOc1ccc(S(=O)(=O)N2CCCCC2)cc1-c1nnc2c(n1)c(C)nn2C | – | – | – | – | – | Dose-dependent effect | – | Dose-dependent effect | Dose-dependent effect | 98 µM | 126 µM | Dose-dependent effect | 105 µM | 112 µM |
| Cc1nn(C)c2nnc(Nc3ccc(S(=O)(=O)NCCN4CCOCC4)cc3)nc12 | 0.719 µM | 0.0062 µM | 0.824 µM | > 50 µM | 137 µM | Dose-dependent effect | 140 µM | Dose-dependent effect | – | – | – | – | – | – |
| Cc1nn(C)c2nnc(Nc3ccc(S(=O)(=O)N4CCN(C)CC4)cc3)nc12 | 0.667 µM | 0.0053 µM | > 50 µM | > 50 µM | 58 µM | Dose-dependent effect | 47 µM | Dose-dependent effect | – | – | – | – | – | – |
| CCOc1ccc(S(=O)(=O)N2CCOCC2)cc1-c1nnc2c(n1)c(C)nn2C | – | – | – | – | – | Dose-dependent effect | – | Dose-dependent effect | Dose-dependent effect | 189 µM | 160 µM | Dose-dependent effect | 181 µM | 148 µM |
| Cc1nn(C)c2nnc(Nc3ccc(S(=O)(=O)N4CCCC4)cc3)nc12 | 0.0063 µM | 0.0081 µM | 0.652 µM | > 50 µM | > 200 µM | Dose-dependent effect | > 200 µM | Dose-dependent effect | – | – | – | – | – | – |
